Measurements: ChEMBL document CHEMBL3044834, “Novel protoporphyrinogen oxidase inhibitors: 3H-pyrazolo[3,4-d][1,2,3]triazin-4-one derivatives” (J Agric Food Chem, 2008)

What was measured:
Type in all cases: functional
[1] = tested on: Digitaria sanguinalis; experiment: Herbicidal activity against Digitaria sanguinalis (hairy crabgrass) assessed as inhibition of fresh weed plant weight at 1500 g/ha using pre-emergence treatment protocol
[2] = tested on: Amaranthus retroflexus; experiment: Herbicidal activity against Amaranthus retroflexus assessed as inhibition of fresh weed plant weight at 1500 g/ha using post-emergence treatment protocol
Method in brief: (§1)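 Test compounds made up as emulsions by dissolving in 100 µL N,N-dimethylformamide, then adding a little Tween 20 and water. For post-emergence, weed seedlings at one leaf and one stem were sprayed at the same rates as the pre-emergence test. Fresh weight was recorded 15 days after treatment and expressed as percent inhibition versus controls. All treatments were run in triplicate.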

[3] = tested on: Amaranthus retroflexus; experiment: Herbicidal activity against Amaranthus retroflexus assessed as inhibition of fresh weed plant weight at 1500 g/ha using pre-emergence treatment protocol
[4] = tested on: Brassica rapa subsp. oleifera; experiment: Herbicidal activity against Brassica rapa subsp. oleifera assessed as inhibition of fresh weed plant weight at 187.5 g/ha using post-emergence treatment protocol; method in brief: as §1
[5] = tested on: Brassica rapa subsp. oleifera; experiment: Herbicidal activity against Brassica rapa subsp. oleifera assessed as inhibition of fresh weed plant weight at 375 g/ha using post-emergence treatment protocol; method in brief: as §1
[6] = tested on: Brassica rapa subsp. oleifera; experiment: Herbicidal activity against Brassica rapa subsp. oleifera assessed as inhibition of fresh weed plant weight at 750 g/ha using post-emergence treatment protocol; method in brief: as §1
[7] = tested on: Brassica rapa subsp. oleifera; experiment: Herbicidal activity against Brassica rapa subsp. oleifera assessed as inhibition of fresh weed plant weight at 187.5 g/ha using pre-emergence treatment protocol
[8] = tested on: Brassica rapa subsp. oleifera; experiment: Herbicidal activity against Brassica rapa subsp. oleifera assessed as inhibition of fresh weed plant weight at 375 g/ha using pre-emergence treatment protocol
[9] = tested on: Brassica rapa subsp. oleifera; experiment: Herbicidal activity against Brassica rapa subsp. oleifera assessed as inhibition of fresh weed plant weight at 750 g/ha using pre-emergence treatment protocol
[10] = tested on: Digitaria sanguinalis; experiment: Herbicidal activity against Digitaria sanguinalis (hairy crabgrass) assessed as inhibition of fresh weed plant weight at 1500 g/ha using post-emergence treatment protocol; method in brief: as §1
[11] = tested on: Brassica rapa subsp. oleifera; experiment: Herbicidal activity against Brassica rapa subsp. oleifera assessed as inhibition of fresh weed plant weight at 1500 g/ha using post-emergence treatment protocol; method in brief: as §1
[12] = tested on: Brassica rapa subsp. oleifera; experiment: Herbicidal activity against Brassica rapa subsp. oleifera assessed as inhibition of fresh weed plant weight at 1500 g/ha using pre-emergence treatment protocol
[13] = tested on: Echinochloa crus-galli; experiment: Herbicidal activity against Echinochloa crus-galli (barnyard grass) assessed as inhibition of fresh weed plant weight at 750 g/ha using pre-emergence treatment protocol
[14] = tested on: Amaranthus retroflexus; experiment: Herbicidal activity against Amaranthus retroflexus assessed as inhibition of fresh weed plant weight at 750 g/ha using pre-emergence treatment protocol; method in brief: as §1
[15] = tested on: Amaranthus retroflexus; experiment: Herbicidal activity against Amaranthus retroflexus assessed as inhibition of fresh weed plant weight at 375 g/ha using pre-emergence treatment protocol
[16] = tested on: Digitaria sanguinalis; experiment: Herbicidal activity against Digitaria sanguinalis (hairy crabgrass) assessed as inhibition of fresh weed plant weight at 187.5 g/ha using pre-emergence treatment protocol
[17] = tested on: Amaranthus retroflexus; experiment: Herbicidal activity against Amaranthus retroflexus assessed as inhibition of fresh weed plant weight at 187.5 g/ha using post-emergence treatment protocol; method in brief: as §1
[18] = tested on: Digitaria sanguinalis; experiment: Herbicidal activity against Digitaria sanguinalis (hairy crabgrass) assessed as inhibition of fresh weed plant weight at 750 g/ha using post-emergence treatment protocol; method in brief: as §1
[19] = tested on: Amaranthus retroflexus; experiment: Herbicidal activity against Amaranthus retroflexus assessed as inhibition of fresh weed plant weight at 187.5 g/ha using pre-emergence treatment protocol
[20] = tested on: Amaranthus retroflexus; experiment: Herbicidal activity against Amaranthus retroflexus assessed as inhibition of fresh weed plant weight at 750 g/ha using post-emergence treatment protocol; method in brief: as §1
[21] = tested on: Amaranthus retroflexus; experiment: Herbicidal activity against Amaranthus retroflexus assessed as inhibition of fresh weed plant weight at 375 g/ha using post-emergence treatment protocol; method in brief: as §1
[22] = tested on: Echinochloa crus-galli; experiment: Herbicidal activity against Echinochloa crus-galli (barnyard grass) assessed as inhibition of fresh weed plant weight at 750 g/ha using post-emergence treatment protocol; method in brief: as §1
[23] = tested on: Echinochloa crus-galli; experiment: Herbicidal activity against Echinochloa crus-galli (barnyard grass) assessed as inhibition of fresh weed plant weight at 375 g/ha using post-emergence treatment protocol; method in brief: as §1
[24] = tested on: Echinochloa crus-galli; experiment: Herbicidal activity against Echinochloa crus-galli (barnyard grass) assessed as inhibition of fresh weed plant weight at 187.5 g/ha using post-emergence treatment protocol; method in brief: as §1
[25] = tested on: Digitaria sanguinalis; experiment: Herbicidal activity against Digitaria sanguinalis (hairy crabgrass) assessed as inhibition of fresh weed plant weight at 750 g/ha using pre-emergence treatment protocol
[26] = tested on: Digitaria sanguinalis; experiment: Herbicidal activity against Digitaria sanguinalis (hairy crabgrass) assessed as inhibition of fresh weed plant weight at 375 g/ha using pre-emergence treatment protocol
[27] = tested on: Digitaria sanguinalis; experiment: Herbicidal activity against Digitaria sanguinalis (hairy crabgrass) assessed as inhibition of fresh weed plant weight at 375 g/ha using post-emergence treatment protocol; method in brief: as §1
[28] = tested on: Digitaria sanguinalis; experiment: Herbicidal activity against Digitaria sanguinalis (hairy crabgrass) assessed as inhibition of fresh weed plant weight at 187.5 g/ha using post-emergence treatment protocol; method in brief: as §1
[29] = tested on: Echinochloa crus-galli; experiment: Herbicidal activity against Echinochloa crus-galli (barnyard grass) assessed as inhibition of fresh weed plant weight at 375 g/ha using pre-emergence treatment protocol; method in brief: as §1
[30] = tested on: Echinochloa crus-galli; experiment: Herbicidal activity against Echinochloa crus-galli (barnyard grass) assessed as inhibition of fresh weed plant weight at 187.5 g/ha using pre-emergence treatment protocol; method in brief: as §1
[31] = tested on: Echinochloa crus-galli; experiment: Herbicidal activity against Echinochloa crus-galli (barnyard grass) assessed as inhibition of fresh weed plant weight at 1500 g/ha using pre-emergence treatment protocol
[32] = tested on: Echinochloa crus-galli; experiment: Herbicidal activity against Echinochloa crus-galli (barnyard grass) assessed as inhibition of fresh weed plant weight at 1500 g/ha using post-emergence treatment protocol; method in brief: as §1

| SMILES | inhibition at 1500 g/ha [1] | inhibition at 1500 g/ha [2] | inhibition at 1500 g/ha [3] | inhibition at 187.5 g/ha [4] | inhibition at 375 g/ha [5] | inhibition at 750 g/ha [6] | inhibition at 187.5 g/ha [7] | inhibition at 375 g/ha [8] | inhibition at 750 g/ha [9] | inhibition at 1500 g/ha [10] | inhibition at 1500 g/ha [11] | inhibition at 1500 g/ha [12] | inhibition at 750 g/ha [13] | inhibition at 750 g/ha [14] | inhibition at 375 g/ha [15] | inhibition at 187.5 g/ha [16] | inhibition at 187.5 g/ha [17] | inhibition at 750 g/ha [18] | inhibition at 187.5 g/ha [19] | inhibition at 750 g/ha [20] | also measured |
| --- | --- | --- | --- | --- | --- | --- | --- | --- | --- | --- | --- | --- | --- | --- | --- | --- | --- | --- | --- | --- | --- |
| C#CCN1C(=O)COc2cc(F)c(-n3nnc4nn(CCC)cc4c3=O)cc21 | 51.6% | 100% | 100% | 11.4% | 18.9% | 19.4% | 16.4% | 45.5% | 55.2% | 43.8% | 27.9% | 75.1% | 16.9% | 100% | 100% | 0% | 56.1% | 22.2% | 100% | 100% | inhibition at 375 g/ha [21]: 100%; inhibition at 750 g/ha [22]: 25.9%; inhibition at 375 g/ha [23]: 11.2%; inhibition at 187.5 g/ha [24]: 10.2%; inhibition at 750 g/ha [25]: 32.6%; inhibition at 375 g/ha [26]: 26.1%; inhibition at 375 g/ha [27]: 16.7%; inhibition at 187.5 g/ha [28]: 13.9%; inhibition at 375 g/ha [29]: 5.6%; inhibition at 187.5 g/ha [30]: 0%; inhibition at 1500 g/ha [31]: 37.8%; inhibition at 1500 g/ha [32]: 40.9% |
| C=CCN1C(=O)COc2cc(F)c(-n3nnc4nn(CCC)cc4c3=O)cc21 | 78.6% | 100% | 100% | 0% | 29.1% | 33.7% | 13.4% | 55.2% | 69.4% | 0% | 50.3% | 88.7% | 35.9% | 100% | 100% | 4.3% | 7.3% | 0% | 27.9% | 100% | inhibition at 375 g/ha [21]: 85.4%; inhibition at 750 g/ha [22]: 5.4%; inhibition at 375 g/ha [23]: 2.4%; inhibition at 187.5 g/ha [24]: 0%; inhibition at 750 g/ha [25]: 54.3%; inhibition at 375 g/ha [26]: 39.1%; inhibition at 375 g/ha [27]: 0%; inhibition at 187.5 g/ha [28]: 0%; inhibition at 375 g/ha [29]: 16%; inhibition at 187.5 g/ha [30]: 10.8%; inhibition at 1500 g/ha [31]: 60.4%; inhibition at 1500 g/ha [32]: 11.2% |
| C=CCN1C(=O)COc2cc(F)c(-n3nnc4c(cnn4CCC)c3=O)cc21 | 90.7% | 100% | 100% | 12.6% | 45.1% | 78.9% | 26.9% | 82.8% | 100% | 52.8% | 97.5% | 100% | 62.8% | 100% | 77% | 37% | 48.8% | 33.3% | 67.2% | 100% | inhibition at 375 g/ha [21]: 100%; inhibition at 750 g/ha [22]: 7.3%; inhibition at 375 g/ha [23]: 2.3%; inhibition at 187.5 g/ha [24]: 1.5%; inhibition at 750 g/ha [25]: 71.7%; inhibition at 375 g/ha [26]: 67.4%; inhibition at 375 g/ha [27]: 25%; inhibition at 187.5 g/ha [28]: 8.3%; inhibition at 375 g/ha [29]: 55%; inhibition at 187.5 g/ha [30]: 42.9%; inhibition at 1500 g/ha [31]: 86.4%; inhibition at 1500 g/ha [32]: 20.1% |
